The structures appear in SMILES notation.

The nature of the data set: Toxicity liver stage against HepG2, at 10uM. The class given is cell-based. On the set-up: test concentration 10 uM, cell line HepG2-A16-CD81EGFP. Particulars: human, HepG2-A16-CD81EGFP cells; read-out: INHIBITION
An outline of the steps: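 Uninfected HepG2-A16-CD81EGFP cells, 3 × 10^3 per well, 1536-well, plated on prespotted compound at 10 μM final, parasite-free screening media added to match infected plates; puromycin 10 μM positive, DMSO 0.5% negative; run in parallel with 48 h PbLuc assay at 37 °C, 5% CO2; viability by CellTiter-Glo luminescence, normalized to controls.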
Take `CC(=O)N1CC[C@H](c2nc3cc(C)ccc3o2)C1`: the cytotoxicity at 10 µM is -4.13%.

As to `COc1ccccc1-n1c(C)cc(CNC(=O)NC(C)C)c1C`, the cytotoxicity at 10 µM worked out at 3.49%.

`O=C(c1nc(Cc2c[nH]c3ccccc23)no1)N1CCCC1`: the cytotoxicity at 10 µM is 7.76%.

In the case of `Cn1c(C(F)(F)F)nn(CCNC(=O)CCc2ccccc2)c1=O`, the cytotoxicity at 10 µM came to 10.7%.

Regarding `CN1CC(c2ccccc2)C2(CCN(C(=O)c3cccn3C)CC2)C1=O` (stereo unspecified), the cytotoxicity at 10 µM was determined as 3.83%.

In the case of `COCCN1CCC2(CCCN(c3ncc(F)cn3)C2)C1` (stereo unspecified), the cytotoxicity at 10 µM was determined as 4.71%.

For the molecule `Cc1nc(C)n(CC2CN(S(C)(=O)=O)Cc3nccn3C2)n1` (stereo unspecified), the cytotoxicity at 10 µM was -140%.

On to `Cc1noc([C@@]23CCO[C@@H]2CCN(C(=O)c2cc(C)[nH]c2C)C3)n1`, for which the cytotoxicity at 10 µM was 10.4%.

For the molecule `CCS(=O)(=O)N1CCOC2(CCCN(c3cccc(C#N)c3)C2)C1` (stereo unspecified), the cytotoxicity at 10 µM came to 0.341%.

Take `CN(C)c1ncc2c(n1)C1(CCN(Cc3cccnc3)C1)COC2` (stereo unspecified): the cytotoxicity at 10 µM came to 9.05%.

For the molecule `COCC1CN(Cc2cccc(C#N)c2)Cc2nccn2C1` (stereo unspecified), the cytotoxicity at 10 µM is -141%.

On to `COc1cccc2c1ccn2CCC(=O)N1CCC(C(=O)O)CC1`, for which the cytotoxicity at 10 µM turned out to be 7.08%.

As for `CCOC1COC2(CCN(Cc3ccc4c(c3)OCO4)CC2)C1` (stereo unspecified), the cytotoxicity at 10 µM was 6.94%.

As for `CN(C)CCN1CCCC12CCN(C(=O)c1cnccn1)CC2`, the cytotoxicity at 10 µM came to 4.99%.

With `Cc1nc(NCCN2CCCC2=O)cc(C2CN(C(C)C)CCO2)n1` (stereo unspecified), the cytotoxicity at 10 µM amounted to 3.88%.

On to `CCc1cccc2cc(CNCCOC)c(=O)[nH]c12`, for which the cytotoxicity at 10 µM was found to be 1.47%.

`Cc1nccn1[C@@H]1CC[C@@H](NC(=O)CCCn2cncn2)[C@H]1O`: the cytotoxicity at 10 µM is 6.17%.

In the case of `CC(=O)N1CCC2(CC1)CC(C(C)C)=NO2`, the cytotoxicity at 10 µM stood at 8.74%.

For `O=C(CCc1ccco1)NS(=O)(=O)N1CCOc2ccccc21`, the cytotoxicity at 10 µM came out at 6.07%.

For `COc1ccccc1NC(=O)c1ccc(C)n1C`, the cytotoxicity at 10 µM turned out to be 1.42%.

For `Cc1cnn(CCNCC(=O)N2CCN(c3ncccn3)CC2)c1`, the cytotoxicity at 10 µM was -0.0264%.

In the case of `CC(Nc1ccc(C#N)cc1F)c1cccc(S(N)(=O)=O)c1` (stereo unspecified), the cytotoxicity at 10 µM is -3.86%.

Take `Cc1cc(NC(=O)CNc2cccc(OC(F)F)c2C)n(C)n1`: the cytotoxicity at 10 µM was determined as 9.47%.

Take `N#Cc1ccc(NCCC(=O)N2CCCc3ccccc32)nc1`: the cytotoxicity at 10 µM is -1.33%.

Regarding `CCOc1cc(Cl)ccc1CNC(=O)N(C)CC(C)(C)O`, the cytotoxicity at 10 µM was -0.538%.

As to `O=C1CCN(C(=O)C2(c3ccc(F)cc3)CCCC2)CCN1`, the cytotoxicity at 10 µM is -8.27%.

Turning to `CCOCC(=O)NC1(c2nc(C)cs2)CCCC1`, the cytotoxicity at 10 µM was -12.7%.

`Cc1cccc(NC(=O)[C@@H]2CCCN2Cc2ccc(C#N)cc2F)n1`: the cytotoxicity at 10 µM is -5.64%.

As to `CN1CCC(N(Cc2ccccc2F)C(=O)NCc2ccncc2)CC1`, the cytotoxicity at 10 µM was -2.14%.

Turning to `CCC(CC)c1cc(CNC(=O)N2CCN(CC)CC2)on1`, the cytotoxicity at 10 µM is -3.26%.

As to `COc1ccccc1N1CCN(Cc2nc(C)c(C)o2)CC1`, the cytotoxicity at 10 µM stood at 13.4%.

For `N#CCCN(Cc1ccco1)C(=O)Cc1ccc(-n2cnnn2)cc1`, the cytotoxicity at 10 µM was 3.23%.

On to `CC(CNCC1(S(C)(=O)=O)CCOCC1)c1ccc(F)cc1` (stereo unspecified), for which the cytotoxicity at 10 µM was -5.06%.

Consider `Cc1ccsc1CNC(=O)c1ccc(N2CCNC2=O)cc1`, for which the cytotoxicity at 10 µM worked out at 1.79%.

Consider `COc1ccc(C(=O)Nc2cnn(CC(=O)NC3CCCC3)c2)c(O)c1`, for which the cytotoxicity at 10 µM was -14.8%.

In the case of `CC(C)c1nnc2n1CC(CNCc1ccncc1)CC2` (stereo unspecified), the cytotoxicity at 10 µM is -17.5%.

With `O=C(O)c1cc2c(nc1-c1ccncc1)CCN(Cc1ccoc1)CC2`, the cytotoxicity at 10 µM was -70.9%.

For `COCC(=O)N1CCCC2(CCN(c3cncnc3)C2=O)C1` (stereo unspecified), the cytotoxicity at 10 µM is -72.5%.

For `c1cnc(NCC2Cn3nnc(-c4ccoc4)c3CO2)nc1` (stereo unspecified), the cytotoxicity at 10 µM was -76.1%.

For `O=C(c1ccco1)N1CCn2cc(CN3CCCC3)nc2C1`, the cytotoxicity at 10 µM is -78.9%.

With `NC(=O)N1CCC2(CC1)CN(c1ncccn1)CCO2`, the cytotoxicity at 10 µM is -75.1%.

As for `CCNC(=O)c1c2c(N3CCN(C)CC3)ncnc2n2ccccc12`, the cytotoxicity at 10 µM was -74.8%.

Turning to `O=C(c1ccnnc1)N1CC[C@H]2C[C@H](c3ccncn3)O[C@@H]2C1`, the cytotoxicity at 10 µM was -71.8%.

`O=C(NCC1CC1)[C@H]1C[C@@H]2CCN(Cc3nccs3)C[C@@H]2O1`: the cytotoxicity at 10 µM was -1.7%.

With `N[C@H]1CN(C(=O)Cc2ccc(CO)cc2)C[C@@H]1C1CC1`, the cytotoxicity at 10 µM is -5.68%.

As for `Cc1nn(C)c2ncnc(N3CCCC(OCc4cccnc4)C3)c12` (stereo unspecified), the cytotoxicity at 10 µM amounted to 12.8%.

As to `COCCN1CC2(CCCN(C(=O)CCCc3cccs3)C2)CCC1=O` (stereo unspecified), the cytotoxicity at 10 µM was -8.5%.

As for `CCCN1CCC=C(C2c3nc[nH]c3CCN2C(=O)c2ccco2)C1` (stereo unspecified), the cytotoxicity at 10 µM worked out at 1.33%.

Turning to `COCCN1CCC2(CCC1=O)CN(c1ccnc(SC)n1)CCN2C` (stereo unspecified), the cytotoxicity at 10 µM was found to be 2.41%.

For the molecule `COc1ccc(N2CCN(CC[C@H](O)c3ccccc3)CC2=O)cc1`, the cytotoxicity at 10 µM came to 2.41%.

On to `CCCn1cc(-c2cc(-c3cnc(OC)nc3)c(C#N)c(N)n2)c(C)n1`, for which the cytotoxicity at 10 µM was 2.89%.

As to `OC1(CNCc2noc(Cc3ccccc3)n2)CNCCOC1` (stereo unspecified), the cytotoxicity at 10 µM turned out to be 9.34%.

Consider `O=C(NCc1sc2ccccc2c1Cl)c1cc2n(n1)CCNC2`, for which the cytotoxicity at 10 µM was 7.94%.

As for `CC(=O)NCCNCC1(O)CCCN(CCC2CCCCC2)C1=O` (stereo unspecified), the cytotoxicity at 10 µM is 6.27%.

Take `CSc1ccc(CCN2CCN([C@H]3CCCC[C@@H]3O)CC2)cc1`: the cytotoxicity at 10 µM was -3.38%.

In the case of `CN(C)C(=O)NCC(=O)N(C)Cc1cc(-c2ccccc2)no1`, the cytotoxicity at 10 µM amounted to 1.14%.

Regarding `OCC1COCCN(c2ncccc2C(F)(F)F)C1` (stereo unspecified), the cytotoxicity at 10 µM was -9.34%.

On to `CCc1ccc(OCC(=O)N2CCN(CC)CC2)cc1`, for which the cytotoxicity at 10 µM worked out at 6.15%.

Regarding `Cn1ccnc1C1c2nc[nH]c2CCN1Cc1cccnc1` (stereo unspecified), the cytotoxicity at 10 µM was found to be 0.0371%.

As for `CN(C)CCNC(=O)c1cc2n(n1)CCN(C(=O)c1ccc[nH]1)C2`, the cytotoxicity at 10 µM amounted to 2.58%.

With `O=S1(=O)COCCN1Cc1ccc(Cl)c(F)c1`, the cytotoxicity at 10 µM is -11.6%.

In the case of `COc1cccn(CC(=O)N(C)CCOc2cc(C)cc(C)c2)c1=O`, the cytotoxicity at 10 µM was -10.6%.

As for `CSc1ncccc1C(=O)N1CCC(c2nc3c(C)cccc3[nH]2)CC1`, the cytotoxicity at 10 µM was -20%.

Take `CC(=O)N1CCc2c(nc(-c3ccncc3)nc2N(C)CC(O)CO)C1` (stereo unspecified): the cytotoxicity at 10 µM was -13.1%.

As to `Cc1nccn1-c1cccc(C2CCCN2S(=O)(=O)c2cn(C)cn2)n1` (stereo unspecified), the cytotoxicity at 10 µM was 7.99%.

Consider `COc1c(C2CCCN2C(=O)c2scnc2C)c(C)nn1C` (stereo unspecified), for which the cytotoxicity at 10 µM is -1.49%.

With `Cc1ccc(OCC(=O)N2CCCC(n3nc(C)nc3C)C2)cc1` (stereo unspecified), the cytotoxicity at 10 µM is -10.1%.

With `CCn1cnnc1CNC(=O)N1CCN(c2ccccc2Cl)CC1`, the cytotoxicity at 10 µM was -0.502%.

Turning to `c1cc(CN2CCOC(Cn3cccn3)C2)c2c(c1)OCCO2` (stereo unspecified), the cytotoxicity at 10 µM was -2.66%.

Consider `CCc1ccc(CNC(=O)NCc2nnc3n2CCC3)s1`, for which the cytotoxicity at 10 µM turned out to be 2.12%.

As to `CCCc1n[nH]c(C2CN(C(=O)CCc3cscn3)CCO2)n1` (stereo unspecified), the cytotoxicity at 10 µM is -1.63%.

On to `Cc1cc(NC(=O)CN2CCn3c(nnc3C3CC3)C2)on1`, for which the cytotoxicity at 10 µM is -9.92%.

Turning to `COc1ccc(CN(C)C(=O)NCc2c(C)cc(C)[nH]c2=O)cc1`, the cytotoxicity at 10 µM is -1.13%.

Regarding `CCN(CC)c1ccc(C(=O)N(C)Cc2c(C)noc2C)cn1`, the cytotoxicity at 10 µM was -5.38%.

Consider `CNC(=O)c1cccc(NC(=O)Cn2nc(-c3cccs3)oc2=O)c1`, for which the cytotoxicity at 10 µM was -8.28%.

Consider `O=C(NCCNc1ncccn1)c1ccc(-c2ccco2)[nH]c1=O`, for which the cytotoxicity at 10 µM is -3.29%.

Turning to `CCN(C(=O)c1ccc(-n2ncc(C#N)c2N)cc1)C1CCCC1`, the cytotoxicity at 10 µM was -13%.

For `Cc1nn(C)c(N(C)C)c1CNC(C)COc1cccc(F)c1` (stereo unspecified), the cytotoxicity at 10 µM is -4.96%.

`CCn1cc(NC(=O)NCC(O)CN2CCc3ccccc3C2)cn1` (stereo unspecified): the cytotoxicity at 10 µM was -4.33%.

`CC(=O)Nc1nc(C(=O)N2CCCC2Cn2cc(C)cn2)cs1` (stereo unspecified): the cytotoxicity at 10 µM amounted to 7.07%.

Take `Cc1n[nH]c(C2CN(C(=O)c3cnc[nH]3)CCO2)n1` (stereo unspecified): the cytotoxicity at 10 µM is -0.265%.

As to `Cc1ncsc1CN1C[C@H](C(=O)N2CCCO2)[C@@H]2CCO[C@@H]2C1`, the cytotoxicity at 10 µM is -11.6%.

Consider `COc1ccc(CNC(C)Cn2cccn2)c(OC)c1OC` (stereo unspecified), for which the cytotoxicity at 10 µM is -8.17%.

With `CN(C)C(=O)CO[C@H]1CN(Cc2ccc(F)cc2)[C@@H]2CCCO[C@H]12`, the cytotoxicity at 10 µM is -22.3%.

As to `O=C(c1cscn1)N1CCC2(CN(Cc3ccncc3)C2)C1`, the cytotoxicity at 10 µM was 6.82%.

On to `COCCNC(=O)[C@H]1CN(Cc2csc(C)n2)C[C@H]2OCC[C@@H]12`, for which the cytotoxicity at 10 µM came to 9.9%.

`c1cnc(NCc2nnn3c2CN(Cc2cccs2)CCC3)nc1`: the cytotoxicity at 10 µM was 10.1%.

For the molecule `CN(C)C(=O)[C@H]1C[C@H]2OCC[C@H]2N(Cc2ccc3ccccc3n2)C1`, the cytotoxicity at 10 µM was -55.9%.

Consider `O=C([C@H]1CN(Cc2ccc(F)cc2)C[C@H]2OCC[C@@H]12)N1CCCO1`, for which the cytotoxicity at 10 µM is 7.77%.

As to `c1ccc(OCc2nnc3n2CCN(Cc2ccco2)C3)nc1`, the cytotoxicity at 10 µM is 5.5%.

`c1ccc(CN2CCc3ncnc(-c4cccnc4)c3CC2)nc1`: the cytotoxicity at 10 µM is -75.7%.

With `Cc1cccc(C(=O)N2CCC3(CCN(c4cnn(C)c4)C3=O)C2)n1` (stereo unspecified), the cytotoxicity at 10 µM worked out at 5.05%.

Take `Cc1ccc(N2CCO[C@H]3CN(Cc4nccs4)C[C@H]32)nn1`: the cytotoxicity at 10 µM is -94.7%.

With `CCS(=O)(=O)NC[C@]12COC[C@H]1CN(Cc1cccnc1)C2`, the cytotoxicity at 10 µM came to 5.22%.

For `CCc1cc(NC2CCC(O)CC2)n2nc(C)c(C)c2n1` (stereo unspecified), the cytotoxicity at 10 µM is -6.86%.

For `CCCn1nccc1NC(=O)CN1CCCC1c1cccn1C` (stereo unspecified), the cytotoxicity at 10 µM is -5.76%.

For the origin of these results see ChEMBL document CHEMBL4513216, “Probing the Open Global Health Chemical Diversity Library for Multistage-Active Starting Points for Next-Generation Antimalarials” (ACS Infect Dis, 2020).
